Screening results: PubChem BioAssay, Sanford-Burnham Center for Chemical Genomics
LMPTP block – LMPTP (human) inhibition | P24666 | recombinant LMPTP-A, OMFP fluorogenic substrate, fluorescence intensity | inhibition, % at 20 µM | 0.22% of 360,000 active | AID 651560;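 active = compounds that cut the enzyme signal by at least half of the control window in the single-dose screen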
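Test system: LMPTP-A phosphatase enzyme; input: 0.625 nM LMPTP-A final; reagent: OMFP substrate, 400 µM final; compound dosing: 20 µM single dose, 3% DMSO; incubation: 50 min dark incubation at room temperature; measured by: endpoint fluorescence intensity from OMFP dephosphorylation; measure: % inhibition relative to no-enzyme and uninhibited control wells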
SUMO1-SIM PPI – SUMO1-SIM interaction modulation; P63165; 0.33% of 360,000 active; AID 602429; inhibition, % at 20 µM; SUMO1 binding to a labelled peptide, TR-FRET, 1 h; in the data active = inhibition above about 37%
FAS-TE inh – FAS thioesterase (human) inhibition | inhibition, % at 15 µM | 0.67% of 360,000 active | AID 602261 | P49327 | recombinant FAS-TE, OMFH fluorogenic substrate, fluorescence endpoint;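 active = compounds whose normalised, plate-corrected inhibition of enzyme fluorescence in the single-dose primary screen is 50% or more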
STEP inh – blocks human striatal-enriched tyrosine phosphatase | recombinant STEP, OMFP fluorogenic substrate, fluorescence | 0.25% of 360,000 active | P54829 | inhibition, % at 20 µM;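 active = inhibition at 20 µM, scaled per plate between control wells, above about 37%, limit read from the data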
Target sequence (P54829 whole entry, looked up): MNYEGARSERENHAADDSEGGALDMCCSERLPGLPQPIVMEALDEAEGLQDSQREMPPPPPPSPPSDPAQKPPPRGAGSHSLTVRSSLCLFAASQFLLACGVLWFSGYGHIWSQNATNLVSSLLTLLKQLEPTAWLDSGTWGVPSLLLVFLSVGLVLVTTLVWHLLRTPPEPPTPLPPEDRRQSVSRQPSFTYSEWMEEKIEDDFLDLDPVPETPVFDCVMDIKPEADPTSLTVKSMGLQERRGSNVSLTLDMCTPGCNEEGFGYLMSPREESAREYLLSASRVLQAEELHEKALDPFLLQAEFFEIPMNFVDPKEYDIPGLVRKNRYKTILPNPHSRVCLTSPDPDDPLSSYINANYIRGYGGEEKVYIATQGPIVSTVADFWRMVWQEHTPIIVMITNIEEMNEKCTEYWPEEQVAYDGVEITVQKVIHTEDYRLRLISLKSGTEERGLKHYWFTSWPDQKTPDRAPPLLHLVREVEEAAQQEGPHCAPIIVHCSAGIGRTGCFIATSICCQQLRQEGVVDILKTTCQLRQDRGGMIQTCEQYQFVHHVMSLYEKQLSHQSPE
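System: STEP (striatal-enriched tyrosine phosphatase) enzyme, cell-free; medium: Bis-Tris pH 6.0 buffer with DTT, detergent; dosing: 20 µM, 1% DMSO; times: reaction 20 min, ambient temperature; detection: fluorescence, 480/540 nm; read-out basis: normalized % inhibition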
Scp1 inh – Scp-1 (human) phosphatase inhibition. Q9GZU7. Recombinant Scp1, phosphopeptide, malachite green phosphate absorbance. inhibition, % at 20 µM. 0.88% of 340,000 active. AID 493091;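 active = inhibition above about 50% at 20 µM, limit read from the data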
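System: truncated SCP-1 phosphatase (76-261aa); medium: Tris acetate buffer pH 5.5 with MgCl2 and Tween-20; incubation: 45 min room-temperature reaction, 5 min colour, 30 min stabiliser; compound: single 20 µM dose, 1% DMSO; reagent: Phosphorylated 17-residue peptide substrate; read-out: % inhibition at 20 µM; technique: colorimetric free-phosphate detection, absorbance 630 nm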
FAS-TE inh conf – confirmation of human fatty acid synthase thioesterase inhibitors | shares compounds with FAS-TE inh | recombinant FAS-TE, OMFH fluorogenic substrate, fluorescence | inhibition, % at 15 µM | 45% of 2,300 active | AID 624325;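 active = compounds inhibiting the enzyme by at least 50% at 15 µM in any one of the replicates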
Numbers stand for hits; i = inactive; nt = no result given. Shown are actives, neighbours in structure and some others; about 1.9% of the full set was active somewhere.

SMILES	LMPTP block	SUMO1-SIM PPI	FAS-TE inh	STEP inh	Scp1 inh	FAS-TE inh conf
COc1ccc(NC(=O)c2cc(-c3sc(NC(=O)c4ccccc4)nc3C)n(-c3ccc(Br)cc3)n2)cc1	i	i	nt	nt	nt	nt
Cc1ccc(Cn2c(C)nc3ccc([N+](=O)[O-])cc3c2=O)cc1	i	i	75.3	i	i	59.3
CCN1C(=O)[C@H]2[C@H]3CN=C(SC)N3[C@@](Cc3ccccc3)(C(=O)OC)[C@H]2C1=O	i	i	i	i	i	nt
CCN(C[C@H]1N[C@@](Cc2ccccc2)(C(=O)OC)[C@H]2C(=O)N(Cc3ccccc3)C(=O)[C@@H]12)C(=O)Nc1ccc(C(F)(F)F)cc1	i	i	61.9	i	i	i
CC(C)c1ccccc1NC(=O)Nc1nnc([C@H]2C[C@H](O)[C@@H](CO)O2)s1	i	i	i	i	nt	nt
COc1cc(-c2cc(C(=O)Nc3c(Cl)cc(Cl)cc3Cl)c3ccccc3n2)cc(OC)c1OC	i	i	56	i	i	i
O=C(CN1C(=O)C2CC=CCC2C1=O)Nc1ccc(F)cc1F (configuration not stated)	i	i	i	i	i	nt
COc1ccc(/C=C(/NC(=O)c2ccco2)C(=O)N2CCCC2=O)cc1	i	i	i	i	i	nt
CCN(CC)C(=O)/C(=C/c1cn(S(=O)(=O)N(C)C)c2ccccc12)NC(=O)c1ccc(OC)cc1	i	i	i	i	i	nt
COc1cccc(-n2c(CN3CCN(c4cccc(C)c4)C(C)C3)nc3ccc([N+](=O)[O-])cc3c2=O)c1 (configuration not stated)	i	i	80.2	i	i	i
Cc1nc2ccc([N+](=O)[O-])cc2c(=O)n1Cc1ccccc1Br	i	i	71.0	i	i	i
O=S(=O)(c1ccc(F)cc1)N1CCCC(c2nc(-c3ccc(F)cc3)no2)C1 (configuration not stated)	i	i	58	i	i	i
O=C(Nc1ccccc1Cl)c1cc(C2CCCCN2C(=O)CCCc2ccccc2)on1 (configuration not stated)	i	i	i	i	nt	nt
O=[N+]([O-])c1ccc(Cl)c(S(=O)(=O)Nc2cccc(-c3ccc(N4CCCC4)nn3)c2)c1	i	i	58	i	i	66
Cc1ccc(Cl)cc1N1CCN(C(=O)C2CCN(S(=O)(=O)c3cccnc3)CC2)CC1	i	i	50	i	i	i
CCOC(=O)c1c(NC(=O)c2ccc(N3C(=O)[C@@H]4[C@H](C3=O)[C@H]3C=C[C@@H]4C3)cc2)sc2c1CCCC2	i	i	62	i	i	i
Cc1cc(N2CCN(C(c3ccccc3)c3ccc(Cl)cc3)CC2)n2ncnc2n1 (configuration not stated)	i	i	58	i	i	i
Cc1cc(S(=O)(=O)c2ccc(Cl)cc2)nc(S(=O)(=O)c2ccc(Cl)cc2)c1C#N	i	i	69	i	nt	72
O=[N+]([O-])c1ccccc1S(=O)(=O)Nc1cccc(-c2ccc(N3CCCC3)nn2)c1	i	i	i	i	i	nt
Cc1ccc([N+](=O)[O-])cc1S(=O)(=O)Nc1ccc(-c2ccc(N3CCCC3)nn2)cc1	i	i	54	i	i	51
Cc1ccc([N+](=O)[O-])cc1N=Nc1c(C)[nH]n(C(N)=S)c1=O	i	i	i	i	i	nt
CC(C)(C)OC(=O)NCCCC[C@H](NC(=O)c1[nH]cnc1C(=O)N[C@@H](Cc1ccccc1)C(=O)OC(C)(C)C)C(=O)OC(C)(C)C	i	i	i	i	i	nt
CC(C)(C)c1ccc(C(=O)N2CCC2(C)C(=O)Nc2cccc(C#N)c2)cc1 (configuration not stated)	i	i	65	i	nt	66
COc1ccc(C(=O)N/C(=C\c2cn(S(=O)(=O)N(C)C)c3ccccc23)C(=O)N2CCCC2)cc1	i	i	79.5	i	nt	89.9
CCOC(=O)C1=C(C)NC(C)=C(C(=O)OCC)C1c1ccc(Br)o1	i	i	i	i	i	nt
SMILES	LMPTP block	SUMO1-SIM PPI	FAS-TE inh	STEP inh	Scp1 inh	FAS-TE inh conf
O=C(Nc1ccc2c(c1)OCCO2)c1[nH]c(C(F)(F)F)nc1-c1ccccc1	i	i	i	i	nt	nt
c1ccc(C2c3c(ccc4ccccc34)Oc3ncn4nc(-c5ccco5)nc4c32)cc1 (configuration not stated)	i	i	77	i	i	i
Cc1ccc(-n2nc3c(=O)n(CC(=O)NCc4ccccn4)nc(C)c3c2C)cc1	i	i	i	i	i	nt
COc1ccc(-c2cc3nc4c(c(N5CCC6(CC5)OCCO6)n3n2)CCC4)cc1	i	i	51	i	i	i
COc1ccc(-c2cc3nc(-c4ccccc4)cc(N4CCC5(CC4)OCCO5)n3n2)cc1	i	i	52	i	i	i
CCOc1ccc(-c2nonc2NC(=O)c2ccco2)cc1OCC	i	i	i	i	i	nt
Cc1cc(OCC(=O)Nc2ccc(N3CCN(C)CC3)cc2)ccc1Cl	i	i	i	i	i	nt
CCc1ccc(C(=O)COC(=O)c2cc([N+](=O)[O-])ccc2NCCO)cc1	i	i	84.3	i	i	72.9
COC(=O)c1cc(NC(=O)N2c3ccccc3Sc3ccccc32)cc(C(=O)OC)c1	i	i	72	i	i	i
COc1ccc(N2C(=O)N3[C@H](c4ccc(Br)cc4)[C@@H]4C(=O)N(C(C)(C)C)C(=O)[C@@H]4[C@]3(Cc3ccccc3)C2=O)cc1	i	i	71.0	i	i	i
COc1cc(OC)c(N(C)C(=O)c2cc3c(s2)-c2ccccc2S(=O)(=O)C3)cc1Cl	i	i	54	i	i	i
CCCCSc1nc2ccc(Nc3nc(N4CCOCC4)nc(N4CCOCC4)n3)cc2s1	i	i	86	i	i	i
COc1ccc(C(=O)N/C(=C\c2ccc(Cl)cc2)C(=O)NCCN2CCOCC2)cc1	i	i	i	i	nt	nt
C[C@@H]1CN([C@@H](C)CO)C(=O)c2cccc(NS(C)(=O)=O)c2O[C@H]1CN(C)Cc1ccc(Oc2ccccc2)cc1	i	i	i	i	i	nt
Cc1cc(C)[n+](Cc2ccccc2)cc1C(N)=O	i	i	i	i	i	nt
COc1ccc(-n2c(CN3CCN(c4ccccc4)CC3)nc3ccc([N+](=O)[O-])cc3c2=O)c(OC)c1	i	i	i	i	i	nt
CC(C)(C)N1C(=O)[C@H]2[C@@H](c3ccc(Br)cc3)N3C(=O)N(c4cccc(Cl)c4)C(=O)[C@@]3(Cc3ccccc3)[C@H]2C1=O	i	i	96.4	i	i	i
C=C1CC(COc2ccc3c(C)c(Cl)c(=O)oc3c2)(c2ccccc2)OC1=O (configuration not stated)	i	i	52.8	i	i	46.2
O=C(NCC1CCCO1)c1ccc(COc2ccccc2Br)cc1 (configuration not stated)	i	i	i	i	i	nt
O=C(COC(=O)c1cc([N+](=O)[O-])ccc1N1CCOCC1)c1ccccc1	i	i	63	i	i	71
Cc1ccc(CSc2nnc(SCC(=O)N/N=C/c3c[nH]c4ccccc34)s2)cc1	i	i	i	i	i	nt
O=C1OCCN1C(=O)[C@H]1[C@H](c2ccc([N+](=O)[O-])cc2)C(c2ccc(F)cc2)=NN1c1ccc(Br)cc1	i	i	95	i	i	i
